Test results as given in ChEMBL document CHEMBL1145179, “Synthesis and enzyme-specific activation of carbohydrate-geldanamycin conjugates with potent anticancer activity” (J Med Chem, 2005).

How the values were obtained:
Type in all cases: functional, cell-based
HT-29 = test: Inhibitory concentration against human colorectal carcinoma HT-29 cell lines
Procedure, shortened: (§1)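 MTS assay. Cells (2000-10 000) seeded in RPMI-1640 and grown 24 h, then exposed to various concentrations for 72 h at 37 °C under 5% CO₂. MTS (2 mg/ml) with PMS (25 µM) added for 3 h at 37 °C, and formazan read at 490 nm. IC50 taken from dose-response curves of % growth vs untreated control.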

SW-620 = test: Inhibitory concentration against human colorectal carcinoma SW620 cell lines; procedure, shortened: as §1
K562 = test: Inhibitory concentration against human leukemia K562 cell lines; procedure, shortened: as §1
MCF7 [1] = test: Inhibitory concentration against human Breast cancer MCF-7 cell lines; procedure, shortened: as §1
MCF7 [2] = test: Inhibitory concentration against human breast cancer MCF-7 cell lines; procedure, shortened: as §1

Row | Compound | IC50 (HT-29) [µM] | IC50 (SW-620) [µM] | IC50 (K562) [µM] | IC50 (MCF7 [1]) [µM] | IC50 (MCF7 [2]) [µM]
1 | COC1/C=C\C=C(/C)C(=O)NC2=CC(=O)C(NCCCCCO[C@@H]3O[C@@H](CO)[C@H](O)[C@H](O)[C@@H]3O)=C(C[C@@H](C)C[C@H](OC)[C@H](O)C(C)/C=C(\C)[C@@H]1OC(N)=O)C2=O (stereo partly drawn) | > 13 | > 13 | > 19 | > 17 | –
2 | COC1/C=C\C=C(/C)C(=O)NC2=CC(=O)C(NCCOCCO[C@@H]3O[C@@H](CO)[C@H](O)[C@H](O)[C@@H]3O)=C(C[C@@H](C)C[C@H](OC)[C@H](O)C(C)/C=C(\C)[C@@H]1OC(N)=O)C2=O (stereo partly drawn) | > 13 | > 11 | > 15 | > 22 | –
3 | COC1/C=C\C=C(/C)C(=O)NC2=CC(=O)C(NCCO[C@@H]3O[C@@H](CO)[C@@H](O[C@@H]4O[C@@H](CO)[C@H](O)[C@H](O)[C@@H]4O)[C@H](O)[C@@H]3O)=C(C[C@@H](C)C[C@H](OC)[C@H](O)C(C)/C=C(\C)[C@@H]1OC(N)=O)C2=O (stereo partly drawn) | > 25 | > 20 | > 25 | > 22 | –
4 | COC1/C=C\C=C(/C)C(=O)NC2=CC(=O)C(NCCO[C@@H]3O[C@@H](CO)[C@H](O)[C@H](O)[C@@H]3O)=C(C[C@@H](C)C[C@H](OC)[C@H](O)C(C)/C=C(\C)[C@@H]1OC(N)=O)C2=O (stereo partly drawn) | > 14 | > 8 | > 23 | > 25 | –

Next, values leading:

Row | IC50 (HT-29) [µM] | IC50 (SW-620) [µM] | IC50 (K562) [µM] | IC50 (MCF7 [1]) [µM] | IC50 (MCF7 [2]) [µM] | Compound
5 | 0.105 | 0.0702 | 0.381 | 0.754 | – | COC1/C=C\C=C(/C)C(=O)NC2=CC(=O)C(NCCO[C@@H]3O[C@@H](CO)[C@@H](O)[C@H](O)[C@@H]3O)=C(C[C@@H](C)C[C@H](OC)[C@H](O)C(C)/C=C(\C)[C@@H]1OC(N)=O)C2=O (stereo partly drawn)
6 | > 6 | > 14 | > 14 | > 12 | – | COC1/C=C\C=C(/C)C(=O)NC2=CC(=O)C(NCCCO[C@@H]3O[C@@H](CO)[C@H](O)[C@H](O)[C@@H]3O)=C(C[C@@H](C)C[C@H](OC)[C@H](O)C(C)/C=C(\C)[C@@H]1OC(N)=O)C2=O (stereo partly drawn)
7 | 0.0245 | 0.0062 | 0.0221 | – | 0.0065 | COC1=C2C[C@@H](C)C[C@H](OC)[C@H](O)[C@@H](C)/C=C(\C)[C@H](OC(N)=O)[C@@H](OC)/C=C\C=C(/C)C(=O)NC(=CC1=O)C2=O [GELDANAMYCIN]
